# High-throughput results deposited in PubChem by several laboratories.
# CRFR2-BP antag: blocks CRF-induced signaling of the CRF-BP/CRF-R2 complex | inhibition, % at 11.8 µM | hit rate 0.59% among 350,000 | HEK293 CRF-R2/CRF-BP, CRF-induced calcium fluorescence | AID 588475;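 active = inhibition of the ligand-induced calcium signal above about 50% at the single tested concentration, limit read from the data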
# TAAR1 ag: agonists of human TAAR1 | AID 624467 | CHO RD-HGA16 TAAR1, Fluo-8 calcium fluorescence; vehicle wells 0%, saturating PEA agonist 100% | hit rate 0.99% among 360,000 | activation, % at 3 µM;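 active = activation above the mean activation of all test compounds in the run plus 3 SD, cut at about 38% in these data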
#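 Signal – calcium-sensitive Fluo-8 signal, excitation 470-495, emission 515-575 nm · System – RD-HGA16 (CHO) cells co-expressing Gα16 and hTAAR1 · Incubation – 17-24 h seeding, 75 min 37 °C dye, 30 min RT · Compound dosing – 3 µM single concentration · Repeats – no replicates (n 1)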
# TAAR1 antagonist: human TAAR1 antagonism; inhibition, % at 3 µM; hit rate 1.5% among 360,000; AID 624466; Q96RJ0; CHO RD-HGA16 TAAR1, Fluo-8 calcium fluorescence, antagonist;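 active = inhibition above a per-plate cutoff, the mean inhibition of test compounds on that plate plus 3 SD, cut at about 49% in these data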;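 note: 0% = DMSO plus EC80 beta-PEA response and 100% = DMSO alone without agonist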
#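 System: CHO RD-HGA16 cells bearing hTAAR1. Reagent: EC80 β-phenethylamine stimulus. Schedule: seeding 17-24 h prior, 75-min 37 °C, 30-min RT dye loading. Signal: Fluo-8 intracellular calcium dye fluorescence, real-time kinetic reads. Read-out: % inhibition from peak post-agonist over basal fluorescence ratio. Benchmarks: vehicle wells and EC80 agonist wells. Replicates: n of 1.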
# ANO1 activ: activators or potentiators of mouse TMEM16A chloride channel. Q8BHY3. HEK293 TMEM16A/YFP-H148Q/I152L, iodide quench fluorescence; hits give low values. B-score at 10 µM. hit rate 0.3% among 340,000. AID 623877;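 active = fluorescence-ratio B-score plate-corrected deviation score at least 3 library SD below zero, with starting fluorescence score within 5 deviations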;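 note: channel opened by trigger with iodide after compound preincubation; score built on the fluorescence ratio of max minus min over baseline; more negative score means more quench and so TMEM16A activation or potentiation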
# TMEM16A inh: inhibitors of mouse TMEM16A calcium-activated chloride channel. normalized B-score (activity score, 25-100; higher = stronger inhibition) at 10 µM. hit rate 1.2% among 310,000. Q8BHY3. HEK293 TMEM16A/YFP iodide influx fluorescence, ionomycin;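 active = ratio plate-corrected score three or more library SD toward inhibition, starting fluorescence score within five deviations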;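 note: score derived from kinetic fluorescence span divided by baseline fluorescence per well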
# CRFR2-BP ag: CRF-BP/CRF-R2 complex agonism; HEK293 CRF-R2/CRF-BP, calcium dye fluorescence (FLIPR); percent of saturating CRF peptide response; activation, % at 13.2 µM; hit rate 0.46% among 350,000; AID 588473;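 active = activation of at least 50%, plus an integration ratio under a set limit after plate pattern correction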;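 note: plate controls were neutral control wells without compound for no effect and CRF at EC100 for full effect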
# TMEM16A reconf: re-confirmation of mouse TMEM16A chloride channel inhibitors | AID 652189 | HEK293 TMEM16A/YFP-H148Q, iodide quench fluorescence; ionomycin added to raise cell calcium | shares compounds with TMEM16A inh | inhibition, % at 10 µM | hit rate 39% among 2,300;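 active = mean duplicate percent inhibition, scaled so buffer wells are 0 and the reference blocker 100, over three buffer SD above buffer mean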
# TMEM16A Ca cntr: counter-screen for TMEM16A inhibitors: effect on calcium mobilization; shares compounds with TMEM16A inh; TMEM16A/YFP HEK293, Fluo4 calcium mobilization; calcium response (% of ionomycin), % at 10 µM; hit rate 2% among 2,300; AID 652231;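 active = duplicate-averaged calcium signal over 20% of the ionomycin maximum, relative to buffer baseline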;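 note: each well's signal is peak minus trough fluorescence divided by its pre-addition baseline; 0% = buffer wells and 100% = ionomycin wells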
# YFP-HEK293 quench: parental YFP-HEK293 iodide quench counter-screen activity; YFP ratio F(max-min)/F0 at 10 µM; ionomycin; AID 652233; 2,300 tested, under 10 active; shares compounds with TMEM16A inh;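 active = yellow fluorescent protein signal ratio exceeding the buffer control mean by over 5 SD of those controls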;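 note: ratio is mean of duplicate wells from kinetic YFP trace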
# ClC-1 rat inh: selectivity of TMEM16A inhibitors: inhibition of rat ClC-1 chloride channel; shares compounds with TMEM16A inh; CHO ClC-1-YFP, iodide influx fluorescence quench; iodide control reads 0, buffer control 100; ratio percent, % at 10 µM; 2,300 tested, under 10 active;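 active = duplicate-mean ratio percent above the mean of iodide-only control wells, which defines zero, plus 5 of their SD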;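 note: higher percent means stronger block of ClC-1 iodide influx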
# Active calls of the source: *; i = inactive; . = no result shown. An excerpt weighted towards active compounds, which were near 3.9% of everything screened.
SMILES,CRFR2-BP antag,TAAR1 ag,TAAR1 antagonist,ANO1 activ,TMEM16A inh,CRFR2-BP ag,TMEM16A reconf,TMEM16A Ca cntr,YFP-HEK293 quench,ClC-1 rat inh
CC(C)(C)c1nc(-c2ccccc2)nc2c1OCCC2,-0.8,22.7,-16.2,i,i,2.1,.,.,.,.
COCCCN1CC(=O)N2Cc3[nH]c4ccccc4c3C[C@H]2C1=O,5.2,0.8,-2.7,i,i,0.2,.,.,.,.
CCOC(=O)C(C)Sc1nc2c(c(-c3cccs3)c1C#N)CCC2 (stereo not given),17.0,1.4,30.2,i,i,0.5,i,i,-1.25,-7.0
O=C(COC(=O)C1CCN(c2ccc(C(F)(F)F)cn2)CC1)Nc1ccc(F)cc1[N+](=O)[O-],-5.0,0.2,13.8,i,i,-0.5,.,.,.,.
O=C(COc1ccc(Cl)cc1)NNC(=O)C(=O)NC1CCCCC1,-3.8,2.3,-5.0,i,i,-1.1,.,.,.,.
COc1ccc(N2CCN(C(=O)c3ccc(C)c(Cl)c3)CC2)cc1,-9.0,2.9,-4.4,i,25*,0.3,i,i,-1.03,0.5
CCOC(=O)c1ccc2c(c1)N(CC(=O)N1CCCCC1)C(=O)C(C)(C)O2,18.8,3.9,-0.2,i,100*,-0.1,i,i,-1.22,-4.0
COc1ccc(OC2C(=O)N(Cc3ccc4c(c3)OCO4)C2c2cccs2)cc1 (stereo not given),11.1,9.3,55.9*,i,100*,2.9,28.0%*,i,-0.876,-4.0
COC(=O)c1ccc(CSc2nc3ccccc3c(=O)n2CC(C)C)o1,26.9,13.8,18.5,i,i,1.2,.,.,.,.
CC1CCCN(C(=O)C(C)Sc2nc(-c3ccccc3)cc(C(F)(F)F)n2)C1 (stereo not given),1.5,-2.1,5.7,i,100*,1.1,i,i,-1.08,-15.5
CCCn1nnc(NC(=O)COc2ccc(C3CCCCC3)cc2)n1,-9.1,2.5,46.1,i,100*,-3.1,44.0%*,i,-0.979,-9.0
Cc1nc2ccccc2n1Cc1ccc(Cl)cc1,44.7,2.2,-1.7,i,25*,0.7,42.0%*,i,-1.09,-25.5
COc1ccc(-c2csc(=Nc3ccccc3)n2CCO)cc1,15.1,5.9,17.3,i,100*,-0.9,44.5%*,i,-1.24,0.0
COc1ccc(/C=C2/SC(=S)N(Cc3ccccc3)C2=O)cc1O,-6.4,15.1,-44.3,i,i,-1.2,.,.,.,.
Nc1c(C(=O)NCCc2ccccc2)nnn1Cc1ccccc1,-3.6,7.6,-9.1,i,i,-0.3,i,i,-0.802,-4.0
COc1ccc(S(=O)(=O)N2CCC(C(=O)NCC3CC3)CC2)cc1,-3.0,0.7,12.5,i,i,-1.1,.,.,.,.
CCCC1(C(=O)O)NC(c2ccccc2O)C2C(=O)N(Cc3ccccc3)C(=O)C21 (stereo not given),-4.0,3.2,-9.4,i,100*,0.1,i,i,-0.894,-6.0
COC(=O)CCn1c(C)cc(C(=O)COc2ccccc2C(N)=O)c1C,9.0,12.9,27.0,i,i,4.6,21.0%*,i,-1.23,-7.5
CCC(C)(C)n1nnnc1CN(Cc1ccc(Cl)cc1)Cc1ccco1,31.1,-0.6,9.5,i,25*,-0.8,22.5%*,i,-1.1,-15.5
CCC1=NN(C(=O)C(=O)Nc2ccc(Br)cc2)C(O)(C(F)(F)F)C1 (stereo not given),-0.4,4.3,-12.5,i,i,-0.3,.,.,.,.
